Measured values reported in ChEMBL document CHEMBL1275425, “Mechanism of inhibition of human immunodeficiency virus type 1 reverse transcriptase by a stavudine analogue, 4'-ethynyl stavudine triphosphate” (Antimicrob Agents Chemother, 2008).

What was measured:
[1] = biological target: Human immunodeficiency virus type 1 reverse transcriptase (Human immunodeficiency virus 1) (UniProt Q72547); assay: Selectivity index, ratio of Kpol/Kd for DNA-dependent DNA polymerase activity of HIV 1 reverse transcriptase assessed as incorporation of dTMP to Kpol/Kd for DNA-dependent DNA polymerase activity of HIV 1 reverse transcriptase reverse transcriptase assessed as incorporation of Ed4TMP
In short: (§1)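 Selectivity factor: the single-turnover incorporation efficiency (kpol/Kd) for dTTP divided by that for the analogue triphosphate. Both used the same RT (wild type or M184V) and the same primer/template, DNA/DNA or DNA/RNA. Kd and kpol came from hyperbolic fits of first-phase rates against nucleotide concentration, with 250 nM RT over 50 nM labeled P/T at 25°C.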

[2] = system: Human immunodeficiency virus type 1 reverse transcriptase (Human immunodeficiency virus 1), Q72547 [M184V]; assay: Selectivity index, ratio of Kpol/Kd for DNA-dependent DNA polymerase activity of HIV 1 reverse transcriptase M184V mutant assessed as incorporation of dTMP to Kpol/Kd for DNA-dependent DNA polymerase activity of HIV 1 reverse transcriptase reverse transcriptase M184V mutant assessed as incorporation of Ed4TMP; in short: as §1
[3] = biological target: Human immunodeficiency virus type 1 reverse transcriptase (Human immunodeficiency virus 1) (UniProt Q72547); assay: Ratio of Kpol/Kd for RNA-dependent DNA polymerase activity of HIV 1 reverse transcriptase assessed as incorporation of 4-EdTMP by burst assay using RNA/DNA Primer/Template combination
In short: (§2)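 Single-turnover rapid-quench at 25°C in Tris-HCl pH 7.8/NaCl/MgSO4 buffer, with enzyme in excess: 250 nM wild-type or M184V RT and 50 nM 5′-32P-labeled DNA/DNA or DNA/RNA primer/template. The incoming nucleotide concentration was varied. Products were resolved by urea-PAGE and phosphorimaged. First-phase rates were fitted to kobs = kpol[S]/(Kd+[S]), and efficiency was taken as kpol/Kd.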

[4] = biological target: T1, Human immunodeficiency virus type 1 reverse transcriptase (Human immunodeficiency virus 1, UniProt Q72547, M184V); assay: Inhibition of RNA-dependent DNA polymerase activity of HIV 1 reverse transcriptase M184V mutant assessed as incorporation of 4-EdTMP by single-turnover assay using RNA/DNA Primer/Template combination
[5] = system: Human immunodeficiency virus type 1 reverse transcriptase (Human immunodeficiency virus 1), Q72547 [M184V]; assay: Activity of DNA-dependent DNA polymerase activity of HIV 1 reverse transcriptase M184V mutant assessed as incorporation of 4-EdTMP by burst assay using DNA/DNA Primer/Template combination
In short: (§3)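 Purified HIV-1 RT (wild type or M184V built by site-directed mutagenesis) was preincubated with a 5′-32P-labeled primer annealed to a DNA or RNA template. It was rapidly mixed in a quench-flow at 25°C in 50 mM Tris-HCl pH 7.8 with 50 mM NaCl and MgSO4. Final: 300 nM P/T, 100 nM enzyme, 1 mM nucleotide. Reactions were EDTA-quenched at set times, run on urea-PAGE and phosphorimaged, then fitted to the burst equation.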

[6] = biological target: T2, Human immunodeficiency virus type 1 reverse transcriptase (Human immunodeficiency virus 1, UniProt Q72547); assay: Inhibition of RNA-dependent DNA polymerase activity of HIV 1 reverse transcriptase assessed as incorporation of 4-EdTMP by burst assay using RNA/DNA Primer/Template combination
In short: (§4)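 Rapid chemical quench-flow at 25°C in 50 mM Tris-HCl pH 7.8, 50 mM NaCl. Wt or M184V HIV-1 RT (100 nM final) was preincubated with 5′-32P-labelled primer/template (300 nM final; DNA/DNA or DNA/RNA). It was mixed with buffer containing 20 mM MgSO4 (pre-mixing) and 2 mM nucleotide triphosphate (pre-mixing). Reactions were quenched at set times with 0.5 M EDTA and products resolved by urea-PAGE with phosphorimaging. Data were fitted to the burst equation.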

[7] = biological target: Human immunodeficiency virus type 1 reverse transcriptase (Human immunodeficiency virus 1) (UniProt Q72547); assay: Activity of DNA-dependent DNA polymerase activity of HIV 1 reverse transcriptase assessed as incorporation of 4-EdTMP by burst assay using DNA/DNA Primer/Template combination; in short: as §3
[8] = biological target: T2, Human immunodeficiency virus type 1 reverse transcriptase; assay: Inhibition of DNA-dependent DNA polymerase activity of HIV 1 reverse transcriptase assessed as incorporation of 4-EdTMP by burst assay using DNA/DNA Primer/Template combination; in short: as §4
[9] = biological target: Human immunodeficiency virus type 1 reverse transcriptase (Human immunodeficiency virus 1) (UniProt Q72547); assay: Ratio of Kpol/Kd for DNA-dependent DNA polymerase activity of HIV 1 reverse transcriptase assessed as incorporation of 4-EdTMP by burst assay using DNA/DNA Primer/Template combination; in short: as §2
[10] = system: Human immunodeficiency virus type 1 reverse transcriptase (Human immunodeficiency virus 1), Q72547 [M184V]; assay: Ratio of Kpol/Kd for DNA-dependent DNA polymerase activity of HIV 1 reverse transcriptase M184V mutant assessed as incorporation of 4-EdTMP by burst assay using DNA/DNA Primer/Template combination; in short: as §2
[11] = system: Human immunodeficiency virus type 1 reverse transcriptase (Human immunodeficiency virus 1), Q72547 [M184V]; assay: Selectivity index, ratio of Kpol/Kd for RNA-dependent DNA polymerase activity of HIV 1 reverse transcriptase M184V mutant assessed as incorporation of dTMP to Kpol/Kd for RNA-dependent DNA polymerase activity of HIV 1 reverse transcriptase reverse transcriptase M184V mutant assessed as incorporation of Ed4TMP; in short: as §1
[12] = biological target: Human immunodeficiency virus type 1 reverse transcriptase (Human immunodeficiency virus 1) (UniProt Q72547); assay: Selectivity index, ratio of Kpol/Kd for RNA-dependent DNA polymerase activity of HIV 1 reverse transcriptase assessed as incorporation of dTMP to Kpol/Kd for RNA-dependent DNA polymerase activity of HIV 1 reverse transcriptase reverse transcriptase assessed as incorporation of Ed4TMP; in short: as §1
[13] = system: Human immunodeficiency virus type 1 reverse transcriptase (Human immunodeficiency virus 1), Q72547 [M184V]; assay: Ratio of Kpol/Kd for RNA-dependent DNA polymerase activity of HIV 1 reverse transcriptase M184V mutant assessed as incorporation of 4-EdTMP by burst assay using RNA/DNA Primer/Template combination; in short: as §2
[14] = biological target: T1, Human immunodeficiency virus type 1 reverse transcriptase; assay: Inhibition of DNA-dependent DNA polymerase activity of HIV 1 reverse transcriptase M184V mutant assessed as incorporation of 4-EdTMP by burst assay using DNA/DNA Primer/Template combination
[15] = system: Human immunodeficiency virus type 1 reverse transcriptase (Human immunodeficiency virus 1), Q72547 [M184V]; assay: Activity of RNA-dependent DNA polymerase activity of HIV 1 reverse transcriptase M184V mutant assessed as incorporation of 4-EdTMP by burst assay using RNA/DNA Primer/Template combination; in short: as §3
[16] = biological target: Human immunodeficiency virus type 1 reverse transcriptase (Human immunodeficiency virus 1) (UniProt Q72547); assay: Activity of RNA-dependent DNA polymerase activity of HIV 1 reverse transcriptase assessed as incorporation of 4-EdTMP by burst assay using RNA/DNA Primer/Template combination; in short: as §3
[17] = biological target: T1, Human immunodeficiency virus type 1 reverse transcriptase; assay: Inhibition of RNA-dependent DNA polymerase activity of HIV 1 reverse transcriptase M184V mutant assessed as incorporation of dTMP by burst assay using RNA/DNA Primer/Template combination
In short: (§5)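 Pre-steady-state burst assay by rapid chemical quench at 25°C. Wild-type or M184V HIV-1 RT was preincubated with 5′-32P-labelled primer annealed to a DNA or RNA template. Final conditions were 100 nM enzyme, 300 nM P/T, and 1 mM nucleotide in 50 mM Tris-HCl pH 7.8 with 50 mM NaCl and MgSO4. Reactions were quenched with EDTA and products resolved by urea-PAGE with phosphorimaging. Data were fitted to the burst equation to give amplitude, kob and kss.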

[18] = biological target: T1, Human immunodeficiency virus type 1 reverse transcriptase; assay: Inhibition of DNA-dependent DNA polymerase activity of HIV 1 reverse transcriptase M184V mutant assessed as incorporation of dTMP by burst assay using DNA/DNA Primer/Template combination; in short: as §5
[19] = system: Human immunodeficiency virus type 1 reverse transcriptase (Human immunodeficiency virus 1), Q72547 [M184V]; assay: Ratio of Kpol/Kd for RNA-dependent DNA polymerase activity of HIV 1 reverse transcriptase M184V mutant assessed as incorporation of dTMP by burst assay using RNA/DNA Primer/Template combination
In short: (§6)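 Single-turnover rapid-quench assay at 25°C, Tris-HCl pH 7.8 and NaCl. Enzyme (250 nM wild-type or M184V RT) was in excess over 5′-32P-labelled DNA/DNA or DNA/RNA P/T (50 nM), with the nucleotide triphosphate concentration varied. First-phase observed rates were fitted to kobs = kpol[S]/(Kd + [S]) to obtain Kd and kpol. Incorporation efficiency was taken as kpol/Kd.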

[20] = biological target: Human immunodeficiency virus type 1 reverse transcriptase (Human immunodeficiency virus 1) (UniProt Q72547); assay: Ratio of Kpol/Kd for RNA-dependent DNA polymerase activity of HIV 1 reverse transcriptase assessed as incorporation of dTMP by burst assay using RNA/DNA Primer/Template combination; in short: as §6
[21] = biological target: Human immunodeficiency virus type 1 reverse transcriptase (Human immunodeficiency virus 1) (UniProt Q72547); assay: Ratio of Kpol/Kd for DNA-dependent DNA polymerase activity of HIV 1 reverse transcriptase assessed as incorporation of dTMP by burst assay using DNA/DNA Primer/Template combination; in short: as §6
[22] = biological target: T2, Human immunodeficiency virus type 1 reverse transcriptase; assay: Inhibition of DNA-dependent DNA polymerase activity of HIV 1 reverse transcriptase assessed as incorporation of dTMP by burst assay using DNA/DNA Primer/Template combination; in short: as §5
[23] = biological target: Human immunodeficiency virus type 1 reverse transcriptase (Human immunodeficiency virus 1) (UniProt Q72547); assay: Activity of RNA-dependent DNA polymerase activity of HIV 1 reverse transcriptase assessed as incorporation of dTMP by burst assay using RNA/DNA Primer/Template combination; in short: as §3
[24] = system: Human immunodeficiency virus type 1 reverse transcriptase (Human immunodeficiency virus 1), Q72547 [M184V]; assay: Activity of RNA-dependent DNA polymerase activity of HIV 1 reverse transcriptase M184V mutant assessed as incorporation of dTMP by burst assay using RNA/DNA Primer/Template combination; in short: as §5
[25] = system: Human immunodeficiency virus type 1 reverse transcriptase (Human immunodeficiency virus 1), Q72547 [M184V]; assay: Activity of DNA-dependent DNA polymerase activity of HIV 1 reverse transcriptase M184V mutant assessed as incorporation of dTMP by burst assay using DNA/DNA Primer/Template combination; in short: as §3
[26] = biological target: Human immunodeficiency virus type 1 reverse transcriptase (Human immunodeficiency virus 1) (UniProt Q72547); assay: Activity of DNA-dependent DNA polymerase activity of HIV 1 reverse transcriptase assessed as incorporation of dTMP by burst assay using DNA/DNA Primer/Template combination; in short: as §3
[27] = system: Human immunodeficiency virus type 1 reverse transcriptase (Human immunodeficiency virus 1), Q72547 [M184V]; assay: Ratio of Kpol/Kd for DNA-dependent DNA polymerase activity of HIV 1 reverse transcriptase M184V mutant assessed as incorporation of dTMP by burst assay using DNA/DNA Primer/Template combination; in short: as §6
[28] = biological target: T2, Human immunodeficiency virus type 1 reverse transcriptase; assay: Inhibition of RNA-dependent DNA polymerase activity of HIV 1 reverse transcriptase assessed as incorporation of dTMP by burst assay using RNA/DNA Primer/Template combination; in short: as §5
[29] = biological target: T1, Human immunodeficiency virus type 1 reverse transcriptase; assay: Inhibition of DNA-dependent DNA polymerase activity of HIV 1 reverse transcriptase M184V mutant assessed as incorporation of d4TMP by burst assay using DNA/DNA Primer/Template combination
[30] = biological target: T2, Human immunodeficiency virus type 1 reverse transcriptase; assay: Inhibition of RNA-dependent DNA polymerase activity of HIV 1 reverse transcriptase assessed as incorporation of d4TMP by burst assay using RNA/DNA Primer/Template combination
[31] = biological target: T1, Human immunodeficiency virus type 1 reverse transcriptase; assay: Inhibition of RNA-dependent DNA polymerase activity of HIV 1 reverse transcriptase M184V mutant assessed as incorporation of d4TMP by burst assay using RNA/DNA Primer/Template combination
[32] = biological target: T2, Human immunodeficiency virus type 1 reverse transcriptase; assay: Inhibition of DNA-dependent DNA polymerase activity of HIV 1 reverse transcriptase assessed as incorporation of d4TMP by burst assay using DNA/DNA Primer/Template combination

C#C[C@@]1(COP(=O)(O)OP(=O)(O)OP(=O)(O)O)C=C[C@H](n2cc(C)c(=O)[nH]c2=O)O1
Ratio [1]: 1.9 | Ratio [2]: 2.8 | Ratio [3]: 1 µM⁻¹ s⁻¹ | Kd [4]: 43.4 µM | Activity [5]: 18.9 s⁻¹ | Kd [6]: 11.4 µM | Activity [7]: 12.1 s⁻¹ | Kd [8]: 15.8 µM | Ratio [9]: 0.77 µM⁻¹ s⁻¹ | Ratio [10]: 0.11 µM⁻¹ s⁻¹ | Ratio [11]: 1.3 | Ratio [12]: 0.97 | Ratio [13]: 0.22 µM⁻¹ s⁻¹ | Kd [14]: 168 µM | Activity [15]: 9.7 s⁻¹ | Activity [16]: 11.7 s⁻¹

Cc1cn([C@H]2C[C@H](O)[C@@H](COP(=O)(O)OP(=O)(O)OP(=O)(O)O)O2)c(=O)[nH]c1=O [DEOXYTHYMIDINE_TRIPHOSPHATE]
Kd [17]: 144 µM | Kd [18]: 73.2 µM | Ratio [19]: 0.29 µM⁻¹ s⁻¹ | Ratio [20]: 0.97 µM⁻¹ s⁻¹ | Ratio [21]: 1.47 µM⁻¹ s⁻¹ | Kd [22]: 15.4 µM | Activity [23]: 65 s⁻¹ | Activity [24]: 41.7 s⁻¹ | Activity [25]: 22.4 s⁻¹ | Activity [26]: 22.6 s⁻¹ | Ratio [27]: 0.31 µM⁻¹ s⁻¹ | Kd [28]: 67.1 µM

Cc1cn([C@H]2C=C[C@@H](COP(=O)(O)OP(=O)(O)OP(=O)(O)O)O2)c(=O)[nH]c1=O [STAVUDINE TRIPHOSPHATE]
Kd [29]: 605 µM | Kd [30]: 40.8 µM | Kd [31]: 232 µM | Kd [32]: 48 µM
